Screens deposited in PubChem by Johns Hopkins Ion Channel Center.
In the library only some 3.5% were active in any assay of this set; here they are far more common.
MrgX1 PAM – human MrgX1 positive allosteric modulation, primary screen | MrgX1-HEK293, Fluo-4 calcium flux, FDSS; hits give high values | B-score at 10 µM | 310,000 compounds, 0.63% hits | AID 588675;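 active means plate-corrected calcium response at least 3 library SD above typical, normal starting fluorescence, not activating the receptor alone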;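 further: compound read alongside a low EC10 to EC30 dose of BAM8-22 agonist; peak minus trough fluorescence over baseline measured at the second addition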
Target sequence (Q96LB2 whole entry, looked up): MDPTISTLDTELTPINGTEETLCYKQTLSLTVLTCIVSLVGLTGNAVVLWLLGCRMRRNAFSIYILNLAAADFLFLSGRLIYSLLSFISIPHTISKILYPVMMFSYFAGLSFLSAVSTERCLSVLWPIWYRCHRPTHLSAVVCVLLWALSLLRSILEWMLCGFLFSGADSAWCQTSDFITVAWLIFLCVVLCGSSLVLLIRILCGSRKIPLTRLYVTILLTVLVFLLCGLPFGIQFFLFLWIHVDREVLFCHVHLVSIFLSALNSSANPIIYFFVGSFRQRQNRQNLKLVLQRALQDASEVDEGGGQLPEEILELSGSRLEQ
MrgX1 agonist – agonists of human MrgX1 receptor; Q96LB2; MrgX1-HEK293 cells, Fluo-4 calcium fluorescence, agonist mode; hits give high values; B-score at 10 µM; 310,000 compounds, 0.44% hits;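 active means calcium response B-score plate-corrected fluorescence ratio at least 3 library SD, with starting fluorescence B-score inside 5 SD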
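Assay system: stable human MrgX1 HEK293 cell line. Quantity: 15,000 cells per well. Schedule: cells plated overnight, dye loaded 0.5 h 37 °C, 0.5 h room temperature. Detection: Fluo-4 NW calcium-flux fluorescence, kinetic read. Read-out basis: peak-minus-minimum fluorescence over baseline, converted to B scores. Control set: positive and negative control wells on each plate.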
RGS4 inh – human RGS4 inhibition. HEK293 M3R/RGS4 inducible, Fluo-4 calcium flux; hits give high values; triggered by carbachol at its EC20. AID 463165. B-score at 10 µM. 310,000 compounds, 0.45% hits;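 active means B-score, a plate-corrected calcium signal, over three deviations above library mean, with baseline fluorescence within five deviations of library mean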;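 further: RGS4 expression induced by doxycycline in cells with stable M3 receptor; B-score is computed from the integrated fluorescence ratio over baseline after carbachol; higher B-score means a larger calcium signal and so more RGS4 inhibition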
Target sequence (P49798 whole entry, looked up): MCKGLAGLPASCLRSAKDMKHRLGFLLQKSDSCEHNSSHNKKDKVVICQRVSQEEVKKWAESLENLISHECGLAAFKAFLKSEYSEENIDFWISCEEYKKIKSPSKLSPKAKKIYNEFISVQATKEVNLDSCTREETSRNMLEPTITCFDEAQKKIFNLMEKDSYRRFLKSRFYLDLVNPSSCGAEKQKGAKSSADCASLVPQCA
RGS4 pot – RGS4 potentiation or activation | B-score at 10 µM | HEK293 M3R/inducible RGS4, carbachol calcium flux Fluo4; hits give low values | AID 463111 | 310,000 compounds, 0.92% hits;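 active means B-score of the integrated calcium signal more than 4 SD below the library mean, with starting fluorescence not abnormally high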;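 further: negative B-score means reduced calcium response which marks RGS4 activation or potentiation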
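Material: M3R-expressing HEK293 line, RGS4 induced by doxycycline | Schedule: Overnight RGS4 induction, 30 min dye load 37 °C, 20 min compound RT | Measured by: Fluo4 fluorescence kinetic imaging of calcium | Read-out: Integrated calcium ratio converted to B score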
MrgX1 antagonist – blocks BAM8-22 activation of human MrgX1 receptor | AID 588676 | B-score at 10 µM | MRGX1-HEK293 calcium flux, Fluo-4, BAM8-22 antagonism; hits give low values | Q96LB2 | 310,000 compounds, 1.3% hits;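 active means calcium-response B-score plate-corrected more than 3 library SD below zero, starting fluorescence within 5 deviations, no agonist response on first addition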;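 further: peak minus trough fluorescence over baseline after final BAM8-22 challenge near maximal dose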
RGS4 activ val – RGS4 activation, validation assay; 1,100 compounds, 89% hits; HEK293 M3R/RGS4 inducible, carbachol calcium flux Fluo4; AID 602282; shares compounds with RGS4 pot; inhibition, % at 10 µM;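 active means inhibition above 3 SD of the buffer control wells, cut at about 41% in these data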;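 further: signal is the integrated peak-minus-minimum Fluo4 fluorescence over baseline ratio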
M3R Ca counter – RGS4 activator counter-screen hit in non-induced cells | shares compounds with RGS4 pot | HEK293 M3R non-induced RGS4, Fluo4 calcium flux; after carbachol challenge at its EC90 | inhibition, % at 10 µM | 1,100 compounds, 82% hits | AID 602283;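 active means inhibition exceeding 3 SD of buffer-only control wells, cut at about 26% in these data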;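 further: percent drop in integrated peak-minus-baseline over baseline Fluo4 ratio after carbachol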
Each line names hits and unclear results; the compound was inactive in the other large screens (follow-up assays come after a bar, where shown).

CCOc1ccccc1NC(=O)C1C2CCC3C(CCC21)C3(Cl)Cl (configuration not stated)	RGS4 pot -7.9 | RGS4 activ val inactive | M3R Ca counter inactive
CN1CCN(C(=O)C2CCN(c3ncc(C(F)(F)F)cc3Cl)CC2)CC1	RGS4 pot -12 | RGS4 activ val 86 | M3R Ca counter 41
Cc1c(CC(=O)N2CCC(C(N)=O)CC2)c(=O)oc2cc3c(cc12)CCC1(CCCCC1)O3	RGS4 pot -8.9 | RGS4 activ val 92 | M3R Ca counter 78
CCOC(=O)C1=C(COC(=O)/C=C/c2ccccc2F)NC(=O)NC1C (configuration not stated)	none
Cc1nn(-c2ccccc2)c2c1cc1c(=O)n(C)c(=O)nc-1n2-c1ccccc1F	none
CCCCN(C(=O)c1ccc(S(=O)(=O)N2CCCCC2)cc1)C1CCS(=O)(=O)C1 (configuration not stated)	none (no result: MrgX1 PAM, MrgX1 agonist, MrgX1 antagonist)
Cc1cccc2nc(COc3ccc(Cl)c4cccnc34)cn12	RGS4 pot -10 | RGS4 activ val inactive | M3R Ca counter 84
CCc1ccc(C(=O)C(C)OC(=O)C2COc3ccccc3O2)cc1 (configuration not stated)	none
COc1ccc(N2CCN(C(=O)c3cc(C)on3)CC2)cc1	none
Cc1ccc(-c2nn(CC(=O)NN3CCOCC3)c(=O)c3ccccc23)cc1	none
CC1=C(C(=O)OCC2CCCO2)C(c2ccccc2)C2=C(CC(C)(C)CC2=O)N1 (configuration not stated)	RGS4 pot -8.2 | RGS4 activ val inactive | M3R Ca counter inactive
N#CCSc1nc2ccccc2c(=O)n1C1CCCCC1	none
CN(C)C(=O)N1CCC(C(=O)N2CCCC(C(=O)c3cccc4ccccc34)C2)CC1 (configuration not stated)	none
COc1cccc(Cc2n[nH]c(=S)n2Cc2ccco2)c1	RGS4 pot -10 | RGS4 activ val 60 | M3R Ca counter 84
COC(=O)c1cn(CCOc2ccccc2)c2ccccc12	none
Cc1ccc(-c2onc(C)c2C)cc1S(=O)(=O)N1CCOc2ccccc21	RGS4 pot -8.1 | RGS4 activ val 73 | M3R Ca counter 84
C[n+]1c2n(c3ccccc31)N=C(c1cc(C(C)(C)C)c(O)c(C(C)(C)C)c1)CS2	RGS4 pot -13, MrgX1 antagonist -8.6 | RGS4 activ val 94 | M3R Ca counter 83
CCOc1ccc(C(=O)OCC(=O)N2CCCC2)cc1	none
COc1ccc(C(=O)Nc2ccnn2C2CCN(Cc3cnn(C)c3)CC2)cc1	none
COc1cc(NC(=S)NC2CC(C)(C)NC(C)(C)C2)c(OC)cc1Cl	none
O=C(NC1CC2CCCC(C1)N2Cc1ccccc1)C1CCCCC1 (configuration not stated)	RGS4 pot -9.9 | RGS4 activ val 60 | M3R Ca counter inactive
CCOC(=O)/C=C1\SCC(=O)N1CC(=O)Nc1cccc(F)c1	none
CCn1c2ccc(C)cc2c2nnc(SCCN3CCCCC3)nc21	none
O=C(CSc1c2c(nc3cc(Cl)ccc13)CCCC2)NCCCN1CCOCC1	none
Cc1ccc(NC(=S)NC(NC(=O)c2ccccc2C)C(Cl)(Cl)Cl)c(C)c1 (configuration not stated)	RGS4 pot -8.5 | RGS4 activ val inactive | M3R Ca counter inactive
COc1ccc(C(=O)C2CCCN(C3Cc4ccccc4C3)C2)cc1OC (configuration not stated)	RGS4 pot -8.6 | RGS4 activ val 86 | M3R Ca counter 46
CCOC(=O)c1cnc2ccccc2c1NCc1ccco1	RGS4 pot -9.7 | RGS4 activ val 94 | M3R Ca counter 92
CCOC(=O)c1cc2c(ccn2C)n1Cc1ccccc1C	RGS4 pot -8.8 | RGS4 activ val 84 | M3R Ca counter 40
CC(=O)c1ccc(N2CCN(C(=O)c3cc(-c4ccncc4)nc4ccc(Br)cc34)CC2)cc1	RGS4 pot -9.3 | RGS4 activ val 68 | M3R Ca counter inactive
CC(C)(C#CC(O)(c1ccccc1)c1ccccc1)N1CCCC1	RGS4 pot -8.9 | RGS4 activ val 92 | M3R Ca counter 87
Cc1cc(C)c(OCC(=O)Nc2cccc(NC(=O)c3ccco3)c2)c(Br)c1	RGS4 pot -7.8 | RGS4 activ val 90 | M3R Ca counter 52
O=C(Nc1ccc(N=Nc2ccccc2)c(NC(=O)C2CCCO2)c1)C1CCCO1 (configuration not stated)	none
Cc1ccc(SCCC(=O)N(C)CC(=O)Nc2c(C)cccc2C)cc1	none
O=C(Nc1ccncc1)c1ccc(Cl)c(S(=O)(=O)N2CCCCC2)c1	none
COc1ccc(NS(=O)(=O)c2ccc(O)c(NC(=O)c3ccc(S(=O)(=O)N4CCCC4)cc3)c2)cc1	none
[2H]c1c([2H])c([2H])c(C(=O)c2sc(N3CCCCCC3)nc2-c2ccccc2)c([2H])c1[2H]	RGS4 pot -8.3 | RGS4 activ val 92 | M3R Ca counter 61
CC1(C)CC(=O)C2=C(C1)N(c1ccc(Cl)cc1)C(=O)C2(O)C(F)(F)F (configuration not stated)	RGS4 pot -14 | RGS4 activ val 79 | M3R Ca counter 27
COc1ccc(C(=O)COC(=O)CCS(=O)(=O)c2ccc(C)cc2)c(OC)c1	none
Cc1cccc(NS(=O)(=O)c2cc(C(=O)N3CCc4ccccc4C3)ccc2Cl)c1C	RGS4 pot -8.1 | RGS4 activ val 82 | M3R Ca counter 30
c1ccc(N2CCN(c3cnccn3)CC2)nc1	RGS4 pot -8.4 | RGS4 activ val inactive | M3R Ca counter inactive
CN1CCN(c2ncccc2S(=O)(=O)N2CCCCC2)CC1	RGS4 pot -12 | RGS4 activ val 90 | M3R Ca counter 73
CC(=O)Nc1cccc(-c2nc3ccccc3[nH]2)c1	none
O=C(Nc1ccc(C(=O)N2CCN(c3ccccc3)CC2)cc1)C1=CSCCO1	none
COc1ccc(-c2noc(CCC(=O)N3CCC(C)CC3)n2)cc1	none
C=CCn1c(SCC(=O)N2CCc3ccccc3C2)nc2sc(C)c(C)c2c1=O	RGS4 pot -7.9 | RGS4 activ val 85 | M3R Ca counter 58
CN(CCO)c1ncnc2c1sc1nc(N3CCOCC3)c3c(c12)CCC3	none
c1ccc(Cn2c3ccccc3c3nnc(SCCN4CCCCC4)nc32)cc1	RGS4 pot -11 | RGS4 activ val 93 | M3R Ca counter 90
CCCN1CCN(CCCNC(=O)c2ccc3c(Cl)c4c(nc3c2)CCCC4)CC1	RGS4 pot -8.1 | RGS4 activ val 94 | M3R Ca counter 62
